Holding throughout (format): functional
The species entered for assay [1] is Mus musculus. Briefly: In vitro cytotoxic T-Lymphocyte (CTL) activity relative to interleukin 2 was obtained at a concentration of 10 e -5 M(+ represents 21 - 40% of interleukin 2). The gist of the method: (§1)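 Splenocytes from 6- to 8-week-old female C57BL/6 and irradiated (3000 rads) DBA/2 mice, 10⁷ cells, were cultured together in RPMI 1640 with 10% FCS. Culture ran 120 h at 37 °C in 5% CO₂, with [³H]thymidine pulse of an aliquot. Percent specific lysis was scaled to IL 2 (taken as 100%) and scored 0 to ++++ in 20% bands.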

The species entered for assay [2] is Mus musculus. Briefly: In vitro cytotoxic T-Lymphocyte (CTL) activity relative to interleukin 2 was obtained at a concentration of 10 e -7 M(+ represents 21 - 40% of interleukin 2). The gist of the method: as §1
The species named for assay [3] is Mus musculus. Briefly: In vitro cytotoxic T-Lymphocyte (CTL) activity relative to interleukin 2 was obtained at a concentration of 10 e -7 M (++ represents 41 - 60% of interleukin 2). Put shortly: as §1
The species entered for assay [4] is Mus musculus. Briefly: In vitro cytotoxic T-Lymphocyte (CTL) activity relative to interleukin 2 was obtained at a concentration of 10 e -9 M(++ represents 41 - 60% of interleukin 2). Put shortly: as §1
The species named for assay [5] is Mus musculus. Briefly: In vitro cytotoxic T-Lymphocyte (CTL) activity relative to interleukin 2 was obtained at a concentration of 10 e -97M(++ represents 41 - 60% of interleukin 2). Put shortly: as §1
For assay [6], the species on record is Mus musculus. Briefly: In vitro cytotoxic T-Lymphocyte (CTL) activity relative to interleukin 2 was obtained at a concentration of 10 e -5 M(++ represents 41 - 60% of interleukin 2). The gist of the method: as §1
Assay [7] has as its system Mus musculus. Briefly: In vivo spleen immunophenotyping (TCR cells) assay was performed by injecting 25 mg/Kg of compound intraperitoneally in mice. The gist of the method: (§2)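 Female 6- to 8-week-old C57BL/6 mice were dosed ip once daily for one, four or nine consecutive days, drug in physiological saline. For single dosing, groups of seven were used. Blood and spleen cells were ACK-lysed (pH 7.3, 5 min) and PBS-washed, then stained 45 min on ice with FITC/PE surface-marker antibodies. Cells were fixed in 1% paraformaldehyde and read by flow cytometry as relative subset percentages.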

Assay [8] relates to Mus musculus. The assay can be described thus: In vivo spleen immunophenotyping (Ly5 cells) assay was performed by injecting 25 mg/Kg of compound intraperitoneally in mice. Put shortly: as §2
The test system of assay [9] is Mus musculus. Briefly: In vivo blood immunophenotyping (CD8+CD45+ cells) assay was performed by injecting 25 mg/Kg of compound intraperitoneally in mice. The gist of the method:
as §2

Assay [10] deals with Mus musculus. Briefly: In vivo blood immunophenotyping (CD4-CD11b+ cells) assay was performed by injecting 0 mg/Kg of compound intraperitoneally in mice. The gist of the method:
as §2

Assay [11] concerns Mus musculus. The assay can be described thus: In vivo spleen immunophenotyping (CD8+CD45+ cells) assay was performed by injecting 25 mg/Kg of compound intraperitoneally in mice. Put shortly:
as §2

Assay [12] deals with Mus musculus. The assay can be described thus: In vivo blood immunophenotyping (NK+CD3- cells) assay was performed by injecting 0 mg/Kg of compound intraperitoneally in mice. The gist of the method: as §2
Assay [13] relates to Mus musculus. The assay can be described thus: In vivo blood immunophenotyping (CD4-CD11b+ cells) assay was performed by injecting 50 mg/Kg of compound intraperitoneally in mice. Put shortly:
as §2

In assay [14] the test system is Mus musculus. Briefly: In vivo blood immunophenotyping (CD4+CD45+ cells) assay was performed by injecting 0 mg/Kg of compound intraperitoneally in mice. The gist of the method:
as §2

Assay [15] relates to Mus musculus. Briefly: In vivo blood immunophenotyping (CD4+CD45+ cells) assay was performed by injecting 100 mg/Kg of compound intraperitoneally in mice. The gist of the method: as §2
For assay [16], the system named is Mus musculus. Briefly: In vivo blood immunophenotyping (NK+CD3+ cells) assay was performed by injecting 25 mg/Kg of compound intraperitoneally in mice. The gist of the method:
as §2

Assay [17] deals with Mus musculus. Briefly: In vivo blood immunophenotyping (NK+CD3+ cells) assay was performed by injecting 50 mg/Kg of compound intraperitoneally in mice. Put shortly:
as §2

For assay [18], the system named is Mus musculus. The assay can be described thus: In vivo blood immunophenotyping (CD8+CD45+ cells) assay was performed by injecting 0 mg/Kg of compound intraperitoneally in mice. The gist of the method:
as §2

Assay [19] relates to Mus musculus. Briefly: In vivo immunophenotyping (CD4-CD8- cells) assay was performed by injecting 25 mg/Kg of compound intraperitoneally in mice and blood is collected. The gist of the method:
as §2

In assay [20] the test system is Mus musculus. The assay can be described thus: In vivo spleen immunophenotyping (CD8+CD45+ cells) assay was performed by injecting 0 mg/Kg of compound intraperitoneally in mice. Put shortly: as §2
In assay [21] the test system is Mus musculus. Briefly: In vivo immunophenotyping (CD4-CD8- cells) assay was performed by injecting 50 mg/Kg of compound intraperitoneally in mice and blood is collected. The gist of the method: as §2
Assay [22] deals with Mus musculus. Briefly: In vivo immunophenotyping (CD4+ cells) assay was performed by injecting 0 mg/Kg of compound intraperitoneally in mice and blood is collected. Put shortly: as §2
For assay [23], the system named is Mus musculus. The assay can be described thus: In vivo blood immunophenotyping (CD4+CD45+ cells) assay was performed by injecting 25 mg/Kg of compound intraperitoneally in mice. The gist of the method: as §2
Assay [24] relates to Mus musculus. The assay can be described thus: In vivo blood immunophenotyping (CD4-CD11b+ cells) assay was performed by injecting 25 mg/Kg of compound intraperitoneally in mice. The gist of the method:
as §2

Assay [25] deals with Mus musculus. Briefly: In vivo spleen immunophenotyping (CD8+CD45+ cells) assay was performed by injecting 50 mg/Kg of compound intraperitoneally in mice. Put shortly: as §2
Assay [26] relates to Mus musculus. Briefly: In vivo blood immunophenotyping (CD4+CD45+ cells) assay was performed by injecting 50 mg/Kg of compound intraperitoneally in mice. The gist of the method: as §2
The subject of assay [27] is Mus musculus. The assay can be described thus: In vivo spleen immunophenotyping (CD8+CD45+ cells) assay was performed by injecting 100 mg/Kg of compound intraperitoneally in mice. The gist of the method:
as §2

The subject of assay [28] is Mus musculus. Briefly: In vivo blood immunophenotyping (CD8+CD45+ cells) assay was performed by injecting 50 mg/Kg of compound intraperitoneally in mice. Put shortly: as §2
Assay [29] relates to Mus musculus. The assay can be described thus: In vivo spleen immunophenotyping (Ly5 cells) assay was performed by injecting 50 mg/Kg of compound intraperitoneally in mice. The gist of the method:
as §2

The subject of assay [30] is Mus musculus. The assay can be described thus: In vivo immunophenotyping (CD4-CD8- cells) assay was performed by injecting 100 mg/Kg of compound intraperitoneally in mice and blood is collected. The gist of the method: as §2
Assay [31] relates to Mus musculus. The assay can be described thus: In vivo blood immunophenotyping (NK+CD3- cells) assay was performed by injecting 25 mg/Kg of compound intraperitoneally in mice. The gist of the method: as §2
Assay [32] has as its system Mus musculus. The assay can be described thus: In vivo immunophenotyping (CD4-CD8- cells) assay was performed by injecting 0 mg/Kg of compound intraperitoneally in mice and blood is collected. Put shortly: as §2
Assay [33] concerns Mus musculus. The assay can be described thus: In vivo spleen immunophenotyping (TCR cells) assay was performed by injecting 50 mg/Kg of compound intraperitoneally in mice. The gist of the method: as §2
The test system of assay [34] is Mus musculus. The assay can be described thus: In vivo blood immunophenotyping (CD8+CD45+ cells) assay was performed by injecting 100 mg/Kg of compound intraperitoneally in mice. The gist of the method:
as §2

Assay [35] deals with Mus musculus. The assay can be described thus: In vivo blood immunophenotyping (NK+CD3+ cells) assay was performed by injecting 0 mg/Kg of compound intraperitoneally in mice. The gist of the method:
as §2

For assay [36], the system named is Mus musculus. Briefly: In vivo spleen immunophenotyping (Ly5 cells) assay was performed by injecting 0 mg/Kg of compound intraperitoneally in mice. The gist of the method: as §2
The test system of assay [37] is Mus musculus. Briefly: In vivo spleen immunophenotyping (TCR cells) assay was performed by injecting 0 mg/Kg of compound intraperitoneally in mice. The gist of the method:
as §2

Assay [38] relates to Mus musculus. Briefly: In vivo blood immunophenotyping (NK+CD3- cells) assay was performed by injecting 50 mg/Kg of compound intraperitoneally in mice. Put shortly:
as §2

The species named for assay [39] is Mus musculus. Briefly: In vitro cytotoxic T-Lymphocyte (CTL) activity relative to interleukin 2 was obtained at a concentration of 10 e -7 M(++ represents 21 - 40% of interleukin 2). The conditions noted are these: in the assay text read “+ represents” for “++ represents”. Put shortly:
as §1

Assay [40] is filed under the species Mus musculus. The assay can be described thus: In vitro cytotoxic T-Lymphocyte (CTL) activity relative to interleukin 2 was obtained at a concentration of 10 e -7 M(++ represents 41 - 60% of interleukin 2). The gist of the method:
as §1

Where “and” joins values, the source holds several entries; their conditions need not be identical. Identical values can stand only once.

Turning to `CN(C)c1ncnc2c1ncn2CCCCCOC(=O)NC(CCCNC(N)=O)C(=O)O` (configuration not stated), the CTL activity in the assay listed under Mus musculus [1] was 21 - 40% of interleukin 2.
On to `N=C(N)NCCCC(NC(=O)OCCCCCn1cnc2c(S)ncnc21)C(=O)O` (single isomer, unassigned), for which the CTL activity in the assay listed under Mus musculus [2] is given as 21 - 40% of interleukin 2.
Turning to `CN(C)c1ncnc2c1ncn2CCSCCOC(=O)NC(CCCNC(=N)N)C(=O)O` (single isomer, unassigned), the CTL activity in the assay filed under Mus musculus [3] is on record as 41 - 60% of interleukin 2.
As to `CN(C)c1ncnc2c1ncn2CCCCOC(=O)N[C@@H](CCCNC(=N)N)C(=O)O`, the CTL activity in the assay filed under Mus musculus [4] is listed as 41 - 60% of interleukin 2.
With `CN(C)c1ncnc2c1ncn2CCCCCO`, the CTL activity in the assay filed under Mus musculus [5] was 41 - 60% of interleukin 2.
In the case of `N=C(N)NCCCC(NC(=O)OCCCCCn1cnc2cncnc21)C(=O)O` (single isomer, unassigned), in the assay listed under Mus musculus [6], the CTL activity was 41 - 60% of interleukin 2.
On to `CN(C)c1ncnc2c1ncn2CCCCCOC(=O)N[C@@H](CCCNC(=N)N)C(=O)O` [BCH-1393], for which the Mean in the assay on Mus musculus [7] is 39.8; in the assay with Mus musculus [8], 54.1; with Mus musculus [9] it was 11.7 and 8.39; in the assay on Mus musculus [10] it was 9.6; in the assay on Mus musculus [11] it was 7.46; in the assay on Mus musculus [12], 6.01. Further, the Mean is 9.68 with Mus musculus [13]; 17.5 in the assay on Mus musculus [14]; 20.6 with Mus musculus [15]; 5.84 with Mus musculus [16]; 3.25 in the assay on Mus musculus [17]; 8.25 and 6.9 in the assay on Mus musculus [18]. The Mean in the assay with Mus musculus [19] is 70.7; with Mus musculus [20] it was 7.81; with Mus musculus [21] it was 74.7; in the assay with Mus musculus [22] it was 20.9 and 8.1; in the assay with Mus musculus [23] it was 18.5; in the assay on Mus musculus [24], 13.7. Moreover, the Mean in the assay with Mus musculus [25] is 8.92; with Mus musculus [26] it was 22.1; in the assay with Mus musculus [27], 9.13; with Mus musculus [28] it was 10.1 and 9.06; in the assay on Mus musculus [29], 50.4; in the assay with Mus musculus [30] it was 82.1. Besides, the Mean in the assay on Mus musculus [31] is on record as 5.9; with Mus musculus [32], 65.9; in the assay on Mus musculus [33], 45.1; in the assay with Mus musculus [34] it was 9.96; with Mus musculus [35] it was 3.43; in the assay with Mus musculus [36] it was 55.5. For the same compound, the results for the Mean in the assay on Mus musculus [37] and with Mus musculus [38] were 38.9 and 8.14, respectively.
For `N=C(N)NCCC[C@H](NC(=O)OCCCCCn1cnc2c(N3CCC3)ncnc21)C(=O)O`, the CTL activity in the assay listed under Mus musculus [39] was 21 - 40% of interleukin 2.
On to `CC1CN1c1ncnc2c1ncn2CCCCCOC(=O)N[C@@H](CCCNC(=N)N)C(=O)O` (some centres not stated), for which the CTL activity in the assay listed under Mus musculus [40] is reported as 41 - 60% of interleukin 2.
Same read-out and setting: the same measure for `N=C(N)NCCCC(NC(=O)OCCCCCn1cnc2c(O)ncnc21)C(=O)O` (single isomer, unassigned): 41 - 60% of interleukin 2.
On the same count and under the same terms, the same measure for `CN(C)c1ncnc2c1ncn2C[C@H]1CC[C@H](COC(=O)N[C@@H](CCCNC(=N)N)C(=O)O)CC1`: 41 - 60% of interleukin 2.

Values taken from ChEMBL document CHEMBL1130139, “Synthesis and activity of 6-substituted purine linker amino acid immunostimulants” (1997).
